Experimental data from ChEMBL document CHEMBL3102843, “Synthesis and antifungal activity of substituted 2,4,6-pyrimidinetrione carbaldehyde hydrazones” (Bioorg Med Chem, 2014).
In brackets after ≈: the same amount, converted by molar mass. Activity calls are given as the source filed them. No rule for the calls is given here.

Columns and labels:
Format in all cases: functional
Candida albicans [1] = assay: Antifungal activity against Candida albicans ATCC 10231 after 48 to 72 hrs by broth microdilution method
Procedure, shortened: (§1)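 Broth microdilution per NCCLS. Organisms were subcultured on Sabouraud agar. Inoculum was 5–7 colonies from YM agar in sterile water, adjusted to 0.5 McFarland at 530 nm (1–5×10⁶ cells/mL stock), held 30 min at RT, then diluted 1:50 in HEPES-buffered RPMI 1640. DMSO stocks were twofold-diluted, with final DMSO ≤1%. Plates ran 48–72 h at 35 °C, humid. MIC is the lowest concentration giving ≥80% growth reduction vs drug-free wells, scored visually. Fluconazole or amphotericin B ran as drug control.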

Nakaseomyces glabratus [2] = assay: Antifungal activity against Candida glabrata ATCC 48435 at 31 ug/ml after 48 to 72 hrs by broth microdilution method
Nakaseomyces glabratus [3] = assay: Antifungal activity against Candida glabrata ATCC 48435 after 48 to 72 hrs by broth microdilution method; procedure, shortened: as §1
Candida albicans [4] = assay: Antifungal activity against Candida albicans ATCC 10231 at 62 ug/ml after 48 to 72 hrs by broth microdilution method
Nakaseomyces glabratus [5] = assay: Antifungal activity against Candida glabrata ATCC 48435 at 16 ug/ml after 48 to 72 hrs by broth microdilution method
Candida albicans [6] = assay: Antifungal activity against Candida albicans ATCC 10231 at 16 ug/ml after 48 to 72 hrs by broth microdilution method

In the case of `CN/N=C(\C)C1C(=O)NC(=O)NC1=O`, the MIC80 (Candida albicans [1]) is reported as “inactive”, the inhibition at 31 µg/mL (Nakaseomyces glabratus [2]) is reported as less than 50% and the MIC80 (Nakaseomyces glabratus [3]) is reported as 31 µg/mL (≈ 156 µM).
In the case of `O=C1NC(=O)C(/C=N/NC(=O)c2ccc([N+](=O)[O-])cc2)C(=O)N1`, the MIC80 (Candida albicans [1]) is reported as 62 µg/mL (≈ 194 µM), the inhibition at 62 µg/mL (Candida albicans [4]) is reported as less than 50% and the inhibition at 16 µg/mL (Nakaseomyces glabratus [5]) is reported as less than 50%. For the same compound, the MIC80 (Nakaseomyces glabratus [3]) was 16 µg/mL (≈ 50.1 µM).
`Cc1ccc(S(=O)(=O)N/N=C/C2C(=O)NC(=O)NC2=O)cc1` was tested, and the MIC80 (Candida albicans [1]) was 16 µg/mL (≈ 49.3 µM), the MIC80 (Nakaseomyces glabratus [3]) was “inactive” and the inhibition at 16 µg/mL (Candida albicans [6]) was less than 50%.
